Ten compounds from ChEMBL document CHEMBL1799921, “3-(1,3,4-Thiadiazole-2-yl)quinoline derivatives: synthesis, characterization and anti-microbial activity” (Eur J Med Chem, 2011) can be followed below.

In brackets after ≈: the same amount, converted by molar mass.

In assay [1] the test system is Escherichia coli. Kind of assay: Antibacterial activity against Escherichia coli measured at MIC after 18 hrs by halo zone test. Type of assay: functional. An outline of the steps:
(§1)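 Disk diffusion. Strains subcultured 18 h at 37 °C in BHI, then suspended in saline by McFarland to about 10⁵ CFU/mL. Suspension mixed 1:1 with antibiotic agar at 40 °C and plated. 6.0 mm paper disks loaded with dilutions from a DMSO stock (1 mg per 100 of DMSO). Incubated 18 h at 36 °C. Inhibition zone (mm) measured at the MIC. Amoxicillin and DMSO disks as controls.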

The subject of assay [2] is Streptococcus pyogenes. As to the kind of experiment: Antibacterial activity against Streptococcus pyogenes after 18 hrs by macro-dilution test. It counts as functional. The method, boiled down: (§2)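 Tube macro-dilution. Compounds in DMSO serially diluted to final […]. 24 h old inoculum added to each tube. Standard inoculum […]. Incubated 18 h at 37 °C. MIC is the lowest concentration with no visible growth, read visually. DMSO negative and amoxicillin positive controls.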

In assay [3] the test system is Salmonella typhimurium. Kind of assay: Antibacterial activity against Salmonella Typhimurium after 18 hrs by macro-dilution test. It counts as functional, Salmonella enterica subsp. enterica serovar Typhimurium. As to conditions: Salmonella enterica. An outline of the steps: as §2
Assay [4] concerns Staphylococcus aureus. As to the kind of experiment: Antibacterial activity against Staphylococcus aureus measured at MIC after 18 hrs by halo zone test. It counts as functional. An outline of the steps: as §1
Assay [5] deals with Staphylococcus aureus. Kind of assay: Antibacterial activity against Staphylococcus aureus after 18 hrs by macro-dilution test. Type of assay: functional. The method, boiled down: as §2
Assay [6] has as its system Streptococcus pyogenes. As to the kind of experiment: Antibacterial activity against Streptococcus pyogenes measured at MIC after 18 hrs by halo zone test. Type of assay: functional. The method, boiled down: as §1
Assay [7] relates to Salmonella typhimurium. As to the kind of experiment: Antibacterial activity against Salmonella Typhimurium measured at MIC after 18 hrs by halo zone test. It counts as functional, Salmonella enterica subsp. enterica serovar Typhimurium. An outline of the steps:
as §1

Assay [8] concerns Escherichia coli. As to the kind of experiment: Antibacterial activity against Escherichia coli after 18 hrs by macro-dilution test. It counts as functional. An outline of the steps:
as §2

Regarding `CC(=O)NC1=NN(C(C)=O)C(c2cc3ccccc3nc2Cl)S1` (stereo not given), the “inhibition zone (IZ)” value in assay [1] stood at 17.76 mm; in assay [4], 15.67 mm; in assay [6], 16.97 mm; in assay [7], 13.42 mm. Besides, the MIC in assay [2], in assay [3], in assay [5] and in assay [8] was 64 µg/mL (≈ 183 µM) throughout.
As to `CC(=O)NC1=NN(C(C)=O)C(c2cc3cccc(C)c3nc2Cl)S1` (stereo not given), the “inhibition zone (IZ)” value in assay [1] is listed as 18.34 mm; in assay [4] it was 13.66 mm; in assay [6], 16.77 mm; in assay [7] it was 18.08 mm. Besides, the MIC was 64 µg/mL (≈ 176 µM) in assay [2], 256 µg/mL (≈ 706 µM) in assay [3], 64 µg/mL (≈ 176 µM) in assay [5] and 256 µg/mL (≈ 706 µM) in assay [8].
With `Fc1ccc(F)c(NC(=S)N/N=C/c2cc3ccccc3nc2Cl)c1`, the “inhibition zone (IZ)” value in assay [1] amounted to 10.13 mm; in assay [4], 16.75 mm; in assay [6] it was 14.07 mm; in assay [7] it was 11.56 mm. The MIC in assay [2] turned out to be 64 µg/mL (≈ 170 µM); in assay [3], 32 µg/mL (≈ 84.9 µM); in assay [5], 32 µg/mL (≈ 84.9 µM); in assay [8], 64 µg/mL (≈ 170 µM).
Turning to `Cc1cccc2cc(/C=N/NC(=S)Nc3ccc([N+](=O)[O-])cc3)c(Cl)nc12`, the “inhibition zone (IZ)” value in assay [1] was found to be 17.48 mm; in assay [4], 17.31 mm; in assay [6], 13.27 mm; in assay [7], 14.23 mm. Besides, the MIC in assay [2] was found to be 32 µg/mL (≈ 80 µM); in assay [3], 64 µg/mL (≈ 160 µM); in assay [5], 64 µg/mL (≈ 160 µM); in assay [8] it was 32 µg/mL (≈ 80 µM).
For `CC(=O)N(C1=NN(C(C)=O)C(c2cc3ccccc3nc2Cl)S1)c1ccc([N+](=O)[O-])cc1` (stereo not given), the “inhibition zone (IZ)” value in assay [1] is listed as 14.34 mm; in assay [4], 14.29 mm; in assay [6], 14.92 mm; in assay [7], 17.03 mm. The MIC in assay [2], in assay [3], in assay [5] and in assay [8] was 64 µg/mL (≈ 136 µM) throughout.
Turning to `O=[N+]([O-])c1ccc(NC(=S)N/N=C/c2cc3cccc(Cl)c3nc2Cl)cc1`, the minimum inhibitory concentration (MIC) worked out at 64 µg/mL (≈ 152 µM) in assay [2], 64 µg/mL (≈ 152 µM) in assay [3], 32 µg/mL (≈ 76.1 µM) in assay [5] and 256 µg/mL (≈ 609 µM) in assay [8]. Further, the “inhibition zone (IZ)” value in assay [4] is 19.7 mm; in assay [6], 15.26 mm; in assay [7] it was 15.99 mm.
With `Cc1ccccc1NC(=S)N/N=C/c1cc2ccccc2nc1Cl`, the entries for the “inhibition zone (IZ)” value in assay [1], in assay [6] and in assay [7] were 18.84 mm, 16.48 mm and 14.73 mm, respectively. Further, the MIC amounted to 64 µg/mL (≈ 180 µM) in assay [2], 64 µg/mL (≈ 180 µM) in assay [3], 256 µg/mL (≈ 721 µM) in assay [5] and 32 µg/mL (≈ 90.2 µM) in assay [8].
`S=C(N/N=C/c1cc2cccc(Cl)c2nc1Cl)NC1CCCCCCC1`: the “inhibition zone (IZ)” value is on record as 17.62 mm in assay [1], 17.54 mm in assay [6] and 17.54 mm in assay [7]. In addition, the MIC was determined as 256 µg/mL (≈ 625 µM) in assay [2], 256 µg/mL (≈ 625 µM) in assay [3], 256 µg/mL (≈ 625 µM) in assay [5] and 128 µg/mL (≈ 313 µM) in assay [8].
With `Cc1cccc2cc(/C=N/NC(N)=S)c(Cl)nc12`, the MIC came to 128 µg/mL (≈ 459 µM) in assay [2], 256 µg/mL (≈ 918 µM) in assay [3], 64 µg/mL (≈ 230 µM) in assay [5] and 256 µg/mL (≈ 918 µM) in assay [8]. Further, the “inhibition zone (IZ)” value is listed as 12.76 mm in assay [4], 17.1 mm in assay [6] and 18.02 mm in assay [7].
`O=[N+]([O-])c1ccc(NC(=S)N/N=C/c2cc3ccccc3nc2Cl)cc1`: the figures for the “inhibition zone (IZ)” value in assay [1], in assay [4] and in assay [6] were 13.27 mm, 13.46 mm and 12.25 mm, respectively. Moreover, the MIC in assay [2] came out at 64 µg/mL (≈ 166 µM); in assay [3], 256 µg/mL (≈ 663 µM); in assay [5], 64 µg/mL (≈ 166 µM); in assay [8], 32 µg/mL (≈ 82.9 µM).

In general, MIC refers to the lowest concentration that inhibits growth of the organism. A lower MIC goes with inhibition by little substance.
